From ChEMBL document CHEMBL2424563, “Semisynthesis of mallotus B from rottlerin: evaluation of cytotoxicity and apoptosis-inducing activity” (J Nat Prod, 2013)
Activity calls are given as the source filed them. No cut-off for these calls is given here.

Each compound was assayed on HL-60 (assay: Cell cycle arrest in human HL60 cells assessed as accumulation at sub-G0 phase at 10 uM after 24 hrs by propidium iodide staining-based FACS flow cytometric analysis (reference value: 3%)). Details: not given.
Format: functional
Summary of the method: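 HL-60 cells seeded at 0.44 × 10^6/mL and exposed to 10, 20, 30 or 40 μM for 24 h. Cells were pelleted at 400g, washed in ice-cold PBS and fixed overnight in ice-cold 70% ethanol at 4 °C. They were treated with RNase (0.2 mg/mL) for 1 h at 37 °C, then stained with PI (10 μg/mL) for 30 min in the dark. Flow cytometry collected 10 000 events (FL2-A vs FL2-W). Sub-G0, G1, S and G2 fractions were fitted by modelling software.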
`CC(=O)c1c(O)c(C)c(O)c(Cc2c(O)c(CC=C(C)C)c(O)c3c2O[C@H](c2ccccc2)CC3=O)c1O` showed an Activity of 14%.

What follows are compounds tested on PC-3 (assay: Cytotoxicity against human PC3 cells after 48 hrs by MTT assay). Details: PC-3, 48 h.
Format: functional, cell-based
Summary of the method: (§1)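 Cell lines from NCI, grown in RPMI1640 or MEM with 10% heat-inactivated FBS at 37 °C under 5% CO2. Seeded at 6000 cells/well overnight, then exposed to 1, 10, 30, 50 and 100 μM for 48 h. MTT (2.5 mg/mL) added for 3 h, formazan dissolved in DMSO, OD read at 540 nm (ref 620 nm). Growth taken as treated vs untreated absorbance, giving IC50.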
For `CC(=O)c1c(O)c(C)c(O)c(Cc2c(O)c(CC=C(C)C)c(O)c3c2O[C@H](c2ccccc2)CC3=O)c1O`, the IC50 was > 20 µM.

Each compound was assayed on HL-60 (assay: Cytotoxicity against human HL60 cells after 48 hrs by MTT assay). Details: HL-60, 48 h.
Format: functional, cell-based
Summary of the method: as §1
Compound `CC(=O)c1c(O)c(C)c(O)c(Cc2c(O)c(CC=C(C)C)c(O)c3c2O[C@H](c2ccccc2)CC3=O)c1O` has an IC50 of 16 µM.

Each compound was assayed on MIA PaCa-2 (assay: Cytotoxicity against human MIAPaCa2 cells after 48 hrs by MTT assay). Details: MIA PaCa-2, 48 h.
Format: functional, cell-based
Summary of the method: as §1
For `CC(=O)c1c(O)c(C)c(O)c(Cc2c(O)c(CC=C(C)C)c(O)c3c2O[C@H](c2ccccc2)CC3=O)c1O`, the IC50 was 9 µM.

The compounds below were run on COLO 205 (assay: Cytotoxicity against human COLO205 cells after 48 hrs by MTT assay). Details: COLO 205, 48 h.
Format: functional, cell-based
Summary of the method: as §1
With `CC(=O)c1c(O)c(C)c(O)c(Cc2c(O)c(CC=C(C)C)c(O)c3c2O[C@H](c2ccccc2)CC3=O)c1O` the IC50 was > 20 µM.

The compounds below were run on HepG2 (assay: Cytotoxicity against human HepG2 cells after 48 hrs by MTT assay). Details: HepG2, 48 h.
Format: functional, cell-based
Summary of the method: as §1
In the case of `CC(=O)c1c(O)c(C)c(O)c(Cc2c(O)c(CC=C(C)C)c(O)c3c2O[C@H](c2ccccc2)CC3=O)c1O`, the IC50 is reported as > 20 µM.

These compounds were tested on HL-60 (assay: Induction of apoptosis in human HL60 cells assessed as formation of scattered apoptotic bodies at 20 to 40 uM after 24 hrs by fluorescence microscopic analysis). Details: not given.
Format: functional, cell-based
Summary of the method: (§2)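 After 24 h exposure, HL-60 cells were pelleted at 400g, washed twice in PBS and fixed in cold acetic acid–methanol (1:3) for 3 h on ice. They were spread on slides and dried overnight at room temperature. Staining used Hoechst 33258 (5 μg/mL in 0.45 M disodium phosphate/0.01 M citric acid/0.05% Tween 20) for 30 min at room temperature. Slides were mounted in PBS–glycerol and viewed by fluorescence microscopy at 30× for condensed nuclei and apoptotic bodies.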
For `CC(=O)c1c(O)c(C)c(O)c(Cc2c(O)c(CC=C(C)C)c(O)c3c2O[C@H](c2ccccc2)CC3=O)c1O`, the Activity was “Active”.

Each compound was assayed on HL-60 (assay: Induction of apoptosis in human HL60 cells assessed as nuclear condensation at 20 to 40 uM after 24 hrs by fluorescence microscopic analysis). Details: not given.
Format: functional, cell-based
Summary of the method: as §2
With `CC(=O)c1c(O)c(C)c(O)c(Cc2c(O)c(CC=C(C)C)c(O)c3c2O[C@H](c2ccccc2)CC3=O)c1O` the Activity was “Active”.

These compounds were tested on HL-60 (assay: Induction of apoptosis in human HL60 cells assessed as shrinkage of cell size at 20 to 40 uM after 24 hrs by fluorescence microscopic analysis). Details: not given.
Format: functional, cell-based
Summary of the method: as §2
For `CC(=O)c1c(O)c(C)c(O)c(Cc2c(O)c(CC=C(C)C)c(O)c3c2O[C@H](c2ccccc2)CC3=O)c1O`, the Activity was “Active”.

The compounds below were run on HL-60 (assay: Induction of apoptosis in human HL60 cells assessed as cell wall deformation at 20 to 40 uM after 24 hrs by fluorescence microscopic analysis). Details: not given.
Format: functional, cell-based
Summary of the method: as §2
For `CC(=O)c1c(O)c(C)c(O)c(Cc2c(O)c(CC=C(C)C)c(O)c3c2O[C@H](c2ccccc2)CC3=O)c1O`, the Activity was “Active”.

Each compound was assayed on HL-60 (assay: Induction of apoptosis in human HL60 cells assessed as vesicle formation at 10 to 40 uM after 24 hrs by phase contrast microscopic analysis). Details: not given.
Format: functional, cell-based
Summary of the method: (§3)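 HL-60 cells were exposed to the test concentrations for 24 h. Unstained cells were then photographed under phase-contrast microscopy to assess cellular morphology.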
In the case of `CC(=O)c1c(O)c(C)c(O)c(Cc2c(O)c(CC=C(C)C)c(O)c3c2O[C@H](c2ccccc2)CC3=O)c1O`, the Activity is reported as “Active”.

Each compound was assayed on HL-60 (assay: Induction of apoptosis in human HL60 cells assessed as blebbing of cell wall at 10 to 40 uM after 24 hrs by phase contrast microscopic analysis). Details: not given.
Format: functional, cell-based
Summary of the method: as §3
For `CC(=O)c1c(O)c(C)c(O)c(Cc2c(O)c(CC=C(C)C)c(O)c3c2O[C@H](c2ccccc2)CC3=O)c1O`, the Activity was “Active”.

What follows are compounds tested on HL-60 (assay: Induction of mitochondrial membrane potential loss in human HL60 cells at 40 uM after 24 hrs by rhodamine-123 staining-based FACS flow cytometric analysis (reference value: 5%)). Details: not given.
Format: functional
For `CC(=O)c1c(O)c(C)c(O)c(Cc2c(O)c(CC=C(C)C)c(O)c3c2O[C@H](c2ccccc2)CC3=O)c1O`, the Activity was 43%.

The compounds below were run on HL-60 (assay: Induction of mitochondrial membrane potential loss in human HL60 cells at 30 uM after 24 hrs by rhodamine-123 staining-based FACS flow cytometric analysis (reference value: 5%)). Details: not given.
Format: functional
`CC(=O)c1c(O)c(C)c(O)c(Cc2c(O)c(CC=C(C)C)c(O)c3c2O[C@H](c2ccccc2)CC3=O)c1O` gave an Activity of 25%.

Each compound was assayed on HL-60 (assay: Induction of mitochondrial membrane potential loss in human HL60 cells at 20 uM after 24 hrs by rhodamine-123 staining-based FACS flow cytometric analysis (reference value: 5%)). Details: not given.
Format: functional
Work on `CC(=O)c1c(O)c(C)c(O)c(Cc2c(O)c(CC=C(C)C)c(O)c3c2O[C@H](c2ccccc2)CC3=O)c1O` yielded an Activity of 12%.

What follows are compounds tested on HL-60 (assay: Induction of mitochondrial membrane potential loss in human HL60 cells at 10 uM after 24 hrs by rhodamine-123 staining-based FACS flow cytometric analysis (reference value: 5%)). Details: not given.
Format: functional
`CC(=O)c1c(O)c(C)c(O)c(Cc2c(O)c(CC=C(C)C)c(O)c3c2O[C@H](c2ccccc2)CC3=O)c1O` was tested, and the Activity was 6%.
